Key:
[1] = Inhibition of quorum sensing system in Pseudomonas aeruginosa MH602 PlasB::gfp at 125 uM incubated for 15 hrs by GFP reporter gene assay
Outline: (§1)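 Reporter strain P. aeruginosa PlasB::gfp (PAMH602) makes its own AHL; lasB promoter drives GFP-ASV. Cultures incubated with compound over 250–31.25 µM at 37 °C for 15 h, then GFP fluorescence read at 535 nm. QSI expressed as % relative to untreated PAMH602 negative control. Furanone positive control.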

[2] = Inhibition of quorum sensing system in Pseudomonas aeruginosa MH602 PlasB::gfp at 31.25 uM incubated for 15 hrs by GFP reporter gene assay; outline: as §1
Pseudomonas aeruginosa [3] = assay: Toxicity in Pseudomonas aeruginosa MH602 PlasB::gfp assessed as inhibition of bacterial growth at 250 uM incubated for 15 hrs by spectrophotometry; format: organism-based; details: MH602, 15 h, read-out: GI
Pseudomonas aeruginosa [4] = assay: Toxicity in Pseudomonas aeruginosa MH602 PlasB::gfp assessed as inhibition of bacterial growth at 125 uM incubated for 15 hrs by spectrophotometry; format: organism-based; details: MH602, 15 h, read-out: GI
Pseudomonas aeruginosa [5] = assay: Toxicity in Pseudomonas aeruginosa MH602 PlasB::gfp assessed as inhibition of bacterial growth at 62.5 uM incubated for 15 hrs by spectrophotometry; format: organism-based; details: MH602, 15 h, read-out: GI
Pseudomonas aeruginosa [6] = assay: Toxicity in Pseudomonas aeruginosa MH602 PlasB::gfp assessed as inhibition of bacterial growth at 31.25 uM incubated for 15 hrs by spectrophotometry; format: organism-based; details: MH602, 15 h, read-out: GI
[7] = Inhibition of quorum sensing system in Pseudomonas aeruginosa MH602 PlasB::gfp at 250 uM incubated for 15 hrs by GFP reporter gene assay; outline: as §1
[8] = Inhibition of quorum sensing system in Pseudomonas aeruginosa MH602 PlasB::gfp at 62.5 uM incubated for 15 hrs by GFP reporter gene assay; outline: as §1
Pseudomonas aeruginosa [9] = assay: Inhibition of biofilm formation in Pseudomonas aeruginosa PAO1 at 250 uM incubated for 6 hrs by crystal violet staining based method; format: functional; details: PAO1, 6 h
Outline: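 P. aeruginosa PA01 biofilm. Cultures grown with or without test compound for 6 h. Biofilm biomass quantified by crystal violet staining (OD550). % inhibition calculated relative to DMSO control.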

Compound | inhibition [1] [%] | inhibition [2] [%] | inhibition at 250 µM (Pseudomonas aeruginosa [3]) [%] | inhibition at 125 µM (Pseudomonas aeruginosa [4]) [%] | inhibition at 62.5 µM (Pseudomonas aeruginosa [5]) [%] | inhibition at 31.25 µM (Pseudomonas aeruginosa [6]) [%] | inhibition [7] [%] | inhibition [8] [%] | inhibition at 250 µM (Pseudomonas aeruginosa [9]) [%]
C=C1NC(=O)C(C)=C1c1ccc(Br)cc1 | 45.2 | 33.7 | ≤ 15 | ≤ 15 | ≤ 15 | ≤ 15 | 59.6 | 38.1 | 
C=C1C(c2ccc(Br)cc2)=CC(=O)N1c1ccc(C(F)(F)F)cc1 | 48.4 | 11.2 | ≤ 15 | ≤ 15 | ≤ 15 | ≤ 15 | 52.8 | 45.8 | 37.5
O=C1C=C(c2ccc(Cl)cc2)CN1 | 42.7 | 22.6 | ≤ 15 | ≤ 15 | ≤ 15 | ≤ 15 | 61.5 | 26.4 | 9.6
C=C1C(c2ccc(Br)cc2)=CC(=O)N1c1ccc(S(C)(=O)=O)cc1 | 58.1 | 11.2 | 15 to 30 | ≤ 15 | ≤ 15 | ≤ 15 | 58.7 | 31.3 | 10.3
C=C1C(c2ccccc2F)=CC(=O)N1c1cccc(Br)c1 | 43.3 | 29.3 | ≤ 15 | ≤ 15 | ≤ 15 | ≤ 15 | 50.5 | 34.7 | 40.8
C=C1C(c2ccccc2F)=CC(=O)N1Cc1ccccc1 | 52.4 | 27 | ≤ 15 | ≤ 15 | ≤ 15 | ≤ 15 | 55.2 | 47.5 | 
C=C1C(c2ccccc2F)=CC(=O)N1c1ccc(Br)cc1 | 54.9 | 39.7 | ≤ 15 | ≤ 15 | ≤ 15 | ≤ 15 | 60.7 | 48.4 | 49.2
C=C1NC(=O)C=C1c1ccccc1Cl | 69.7 | 37.8 | ≤ 15 | ≤ 15 | ≤ 15 | ≤ 15 | 72 | 58.3 | 
C=C1NC(=O)C(C)=C1c1ccc(F)cc1 | 59.9 | 26.3 | ≤ 15 | ≤ 15 | ≤ 15 | ≤ 15 | 66.5 | 32.1 | 4.4
C=C1C(c2ccccc2F)=CC(=O)N1c1cccc(F)c1 | 55.2 | 24 | ≤ 15 | ≤ 15 | ≤ 15 | ≤ 15 | 61.1 | 41.8 | 58.9
C=C1C(c2ccc(Br)cc2)=CC(=O)N1c1cccc(Br)c1 | 60.3 | 12.6 | ≤ 15 | ≤ 15 | ≤ 15 | ≤ 15 | 73.2 | 37.7 | 47.1
C=C1C(c2ccc(Br)cc2)=CC(=O)N1c1cccc(F)c1 | 49.1 | 5.8 | ≤ 15 | ≤ 15 | ≤ 15 | ≤ 15 | 50.9 | 47.7 | 29.3
C=C1C(c2ccccc2F)=CC(=O)N1c1ccc(Cl)cc1 | 57.9 | 36.2 | ≤ 15 | ≤ 15 | ≤ 15 | ≤ 15 | 59.4 | 51.6 | 46.5
C=C1C(c2ccc(Br)cc2)=CC(=O)N1c1ccc(OC)cc1 | 61.8 | 14.4 | ≤ 15 | ≤ 15 | ≤ 15 | ≤ 15 | 73.3 | 32.1 | 54.9
C=C1NC(=O)C=C1c1ccc(OC)cc1 | 62.7 | 37 | 15 to 30 | ≤ 15 | ≤ 15 | ≤ 15 | 74.4 | 44.5 | 38.8
C=C1C(c2ccc(Br)cc2)=CC(=O)N1c1ccccc1 | 62 | 22 | 15 to 30 | ≤ 15 | ≤ 15 | ≤ 15 | 78.6 | 39.2 | 35.2
C=C1NC(=O)C=C1c1ccc(C(=O)O)cc1 | 50.8 | 19.6 | ≤ 15 | ≤ 15 | ≤ 15 | ≤ 15 | 68 | 33.6 | 12.9
C=C1NC(=O)C(C)=C1c1ccccc1F | 48.8 | 28.8 | ≤ 15 | ≤ 15 | ≤ 15 | ≤ 15 | 54.8 | 31.7 | 
C=C1NC(=O)C=C1c1ccc(F)cc1 | 76.3 | 33.3 | 15 to 30 | ≤ 15 | ≤ 15 | ≤ 15 | 82.4 | 60.2 | 46.1
C=C1NC(=O)C=C1c1ccc(Cl)cc1 | 64.6 | 33.3 | ≤ 15 | ≤ 15 | ≤ 15 | ≤ 15 | 73.8 | 49.4 | 60.9
C=C1NC(=O)C=C1c1ccc(C)cc1 | 78.7 | 36.5 | ≤ 15 | ≤ 15 | ≤ 15 | ≤ 15 | 80.5 | 72.3 | 
C=C1C(c2ccc(Br)cc2)=CC(=O)N1c1ccc(Cl)cc1 | 50.3 | 7.39 | ≤ 15 | ≤ 15 | ≤ 15 | ≤ 15 | 52.4 | 44.9 | 43.8
C=C1NC(=O)C=C1c1ccc([N+](=O)[O-])cc1 | 69.9 | 51.3 | 15 to 30 | ≤ 15 | ≤ 15 | ≤ 15 | 80.9 | 63.5 | 57.2
C=C1C(c2ccc(Br)cc2)=CC(=O)N1c1ccc(C)cc1 | 52.6 | 15.2 | 15 to 30 | ≤ 15 | ≤ 15 | ≤ 15 | 61.6 | 42.7 | 16.3
C=C1NC(=O)C(C)=C1c1cccc(C(F)(F)F)c1 | 47 | 26.3 | ≤ 15 | ≤ 15 | ≤ 15 | ≤ 15 | 47.2 | 33.2 | 
O=C1C=C(c2ccc(Br)cc2)/C(=C/Br)N1 | 53.9 | 38.2 | > 30 | > 30 | 15 to 30 | ≤ 15 | 82.3 | 53.5 | 
C=C1NC(=O)C(C)=C1c1ccc(Cl)cc1 | 38.2 | 23.7 | ≤ 15 | ≤ 15 | ≤ 15 | ≤ 15 | 47.7 | 33.2 | 
O=C1C=C(c2ccccc2F)/C(=C/Br)N1 | 81.3 | 61.5 | > 30 | > 30 | 15 to 30 | ≤ 15 | 86.3 | 75 | 
O=C1C=C(c2ccccc2)/C(=C/Br)N1 | 77.8 | 56.8 | > 30 | > 30 | 15 to 30 | ≤ 15 | 84.8 | 66.6 | 

From ChEMBL document CHEMBL4316620, “Dihydropyrrolones as bacterial quorum sensing inhibitors” (Bioorg Med Chem Lett, 2019)
